Source: ChEMBL document CHEMBL1687742, “Candida albicans and Staphylococcus aureus form polymicrobial biofilms: effects on antimicrobial resistance” (2009)
Calls of active or inactive are those of the source. The calls are words filed in the database; no cut-off is given here.

Key:
[1] = tested on: Candida albicans; assay: Antifungal activity against Candida albicans SC5314 planktonic polymicrobial biofilms grown in presence of Staphylococcus aureus ATCC 29523 assessed as […] viability after 24 hrs in presence 50% bovine serum by CFU assay; type: functional, organism-based
Method in brief: (§1)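 C. albicans SC5314 at 10⁶ CFU/ml, alone or with S. aureus (10⁷ CFU/ml) for the mixed biofilm, was seeded in 50% bovine serum in tissue-culture-treated 96-well plates, 37°C, 24 h. Biofilms were PBS-washed thrice and exposed to serial antifungal concentrations diluted in 50% BS from DMSO stocks for 24 h. CFU were counted on ampicillin/erythromycin SDA after sonication. Duplicates, two experiments averaged.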

[2] = tested on: Candida albicans; assay: Antifungal activity against Candida albicans SC5314 planktonic monomicrobial biofilms assessed as […] viability after 24 hrs in presence 50% bovine serum by CFU assay; type: functional, organism-based; method in brief: as §1
[3] = tested on: Candida albicans; assay: Antifungal activity against Candida albicans SC5314 monomicrobial biofilms assessed as fungal viability after 24 hrs by CFU assay in presence of 50% bovine serum; type: functional, organism-based
Method in brief: (§2)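 Biofilms were formed in 96-well tissue culture-treated plates in 50% BS with C. albicans (10⁶ CFU/ml) and/or S. aureus (10⁷ CFU/ml) for 24 h at 37°C. They were washed three times in PBS. Vancomycin, Amp B or both were added from DMSO stocks diluted in 50% BS, and biofilms were incubated a further 24 h. Cells were sonicated, tenfold-diluted and counted as CFU on selective agar. Duplicates; averages of two experiments.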

[4] = tested on: Staphylococcus aureus; assay: Antibacterial activity against Staphylococcus aureus ATCC 29523 […] polymicrobial biofilms grown in presence of Candida albicans SC5314 assessed as bacterial viability after 24 hrs in presence 50% bovine serum by CFU assay; type: functional, organism-based
[5] = tested on: Staphylococcus aureus; assay: Antibacterial activity against 10^7 CFU/ml Staphylococcus aureus ATCC 29523 polymicrobial biofilms grown in presence of Candida albicans biofilm matrix assessed as reduction in bacterial viability at 1.582 to 1600 ug/mL after 24 hrs in presence 50% bovine serum by CFU assay; type: functional, organism-based
Method in brief: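 Matrix came from 24-h C. albicans biofilms in 50% BS. It was scraped, sonicated, centrifuged three times at 12,000 × g and treated with Amp B 20 μg/ml. S. aureus (10⁷ CFU/ml) plus matrix in 50% BS was grown in 96-well plates for 24 h at 37°C, washed, then exposed to vancomycin for 24 h. Washed cells were counted as CFU. Duplicates; two independent experiments.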

[6] = tested on: Staphylococcus aureus; assay: Antibacterial activity against 10^7 CFU/ml Staphylococcus aureus ATCC 29523 polymicrobial biofilms grown in presence of Candida albicans SC5314 assessed as bacterial viability at 1600 ug/mL after 24 hrs in presence 50% bovine serum by CFU assay; type: functional, organism-based; method in brief: as §2
[7] = tested on: Staphylococcus aureus; assay: Antibacterial activity against 10^7 CFU/ml Staphylococcus aureus ATCC 29523 monomicrobial biofilms assessed as bacterial viability after 24 hrs by CFU assay in presence of 50% bovine serum; type: functional, organism-based; method in brief: as §2
[8] = tested on: Staphylococcus aureus; assay: Antibacterial activity against 10^7 CFU/ml Staphylococcus aureus ATCC 29523 monomicrobial biofilms assessed as bacterial viability after 24 hrs by CFU assay in presence of 50% heat inactivated bovine serum; type: functional, organism-based
[9] = tested on: Candida albicans; assay: Antifungal activity against Candida albicans SC5314 polymicrobial biofilms grown in presence of sStaphylococcus aureus ATCC 29523 assessed as fungal viability after 24 hrs by CFU assay in presence of 50% bovine serum; type: functional, organism-based; method in brief: as §2
[10] = tested on: Staphylococcus aureus; assay: Antibacterial activity against 10^7 CFU/ml Staphylococcus aureus ATCC 29523 polymicrobial biofilms grown in presence of Candida albicans SC5314 assessed as bacterial viability after 24 hrs in presence of amphotericin B by CFU assay in presence of 50% bovine serum; type: functional, organism-based; method in brief: as §2
[11] = tested on: Staphylococcus aureus; assay: Antibacterial activity against 10^7 CFU/ml Staphylococcus aureus ATCC 29523 polymicrobial biofilms grown in presence of Candida albicans SC5314 assessed as log reduction in bacterial viability at 800 ug/mL after 24 hrs in presence of amphotericin B by CFU assay in presence of 50% bovine serum; type: functional; method in brief: as §2
[12] = tested on: Staphylococcus aureus; assay: Antibacterial activity against 10^7 CFU/ml Staphylococcus aureus ATCC 29523 monomicrobial biofilms assessed as log reduction in bacterial viability at 800 ug/mL after 24 hrs in presence of amphotericin B by CFU assay in presence of 50% bovine serum; type: functional; method in brief: as §2
[13] = tested on: Staphylococcus aureus; assay: Antibacterial activity against 10^7 CFU/ml Staphylococcus aureus ATCC 29523 polymicrobial biofilms grown in presence of 10^6 CFU/mL Candida albicans SC5314 assessed as bacterial viability at 800 ug/mL after 24 hrs by Transwell assay; type: functional, organism-based
Method in brief: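 S. aureus (10⁷ CFU/ml) went in the bottom well and C. albicans (10⁶ CFU/ml) on a 0.4-μm PET Transwell insert, 24 h at 37°C. After PBS washing, vancomycin 800 μg/ml (diluted in 50% BS) went to the bottom well and Amp B to the insert, for 24 h at 37°C. CFU were counted in both compartments, with no-insert controls. Duplicates; averages of two experiments.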

| SMILES | growth inhibition (GI) [1] | growth inhibition (GI) [2] | growth inhibition (GI) [3] | growth inhibition (GI) [4] | growth inhibition (GI) [5] | growth inhibition (GI) [6] | growth inhibition (GI) [7] | growth inhibition (GI) [8] | growth inhibition (GI) [9] | growth inhibition (GI) [10] | FC [11] | FC [12] | growth inhibition (GI) [13] |
| --- | --- | --- | --- | --- | --- | --- | --- | --- | --- | --- | --- | --- | --- |
| C[C@@H]1[C@H](O)[C@@H](C)/C=C/C=C/C=C/C=C/C=C/C=C/C=C/[C@H](O[C@@H]2O[C@H](C)[C@@H](O)[C@H](N)[C@@H]2O)C[C@@H]2O[C@](O)(C[C@@H](O)C[C@@H](O)[C@H](O)CC[C@@H](O)C[C@@H](O)CC(=O)O[C@H]1C)C[C@H](O)[C@H]2C(=O)O | Active | Active | inactive | – | – | – | – | – | – | – | – | – | – |
| CN[C@H](CC(C)C)C(=O)N[C@H]1C(=O)N[C@@H](CC(N)=O)C(=O)N[C@H]2C(=O)N[C@H]3C(=O)N[C@H](C(=O)N[C@H](C(=O)O)c4cc(O)cc(O)c4-c4cc3ccc4O)[C@H](O)c3ccc(c(Cl)c3)Oc3cc2cc(c3O[C@@H]2O[C@H](CO)[C@@H](O)[C@H](O)[C@H]2O[C@H]2C[C@](C)(N)[C@H](O)[C@H](C)O2)Oc2ccc(cc2Cl)[C@H]1O [VANCOMYCIN] | – | – | inactive | Active | inactive | inactive | Dose-dependent effect | inactive | inactive | Active | 2 | 2 | Active |
